Tests used:
[1] = test system: MCF7; assay: Growth inhibition of human MCF7 cells after 48 hrs by SRB assay; type: functional; conditions: MCF7, 48 h
How it was run: (§1)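 Adherent cells kept in RPMI-1640 with 5% heat-inactivated FBS, 2 mM glutamine and antibiotics at 37 °C, 5% CO₂. Plated at 1.5 ×10⁵ cells/mL (MCF-7) or 0.75 ×10⁵ cells/mL (A375-C5, NCI-H460) and grown 24 h. […] TCA fixation, SRB stain, absorbance 492 nm. GI₅₀ is 50% inhibition of net growth; mean ± SEM, three experiments in duplicate.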

[2] = Growth inhibition of human A375-C5 cells after 48 hrs by SRB assay; type: functional; conditions: A375-C5, 48 h; how it was run: as §1
[3] = test system: NCI-H460; assay: Growth inhibition of human NCI-H460 cells after 48 hrs by SRB assay; type: functional; conditions: NCI-H460, 48 h; how it was run: as §1
[4] = test system: NCI-H460; assay: Induction of apoptosis in human NCI-H460 cells at GI50 after 48 hrs by V-FITC/propidium iodide staining-based flow cytometry; type: functional
[5] = test system: NCI-H460; assay: Cell cycle arrest in human NCI-H460 cells assessed as accumulation at G0/G1 phase at GI50 after 48 hrs by flow cytometry; type: functional
[6] = test system: NCI-H460; assay: Cell cycle arrest in human NCI-H460 cells assessed as accumulation at G2/M phase at GI50 after 48 hrs by flow cytometry; type: functional
[7] = test system: NCI-H460; assay: Cell cycle arrest in human NCI-H460 cells assessed as accumulation at S phase at GI50 after 48 hrs by flow cytometry; type: functional
[8] = Solubility of the compound in DMSO at 150 uM; type: physicochemical

With `COC(=O)c1sc2cc(C#Cc3cccnc3)cnc2c1N` the GI50 [1] was > 150 µM, the GI50 [2] was > 150 µM and the GI50 [3] was > 150 µM.
Compound `COC(=O)c1sc2cc(C#Cc3ccsc3)cnc2c1N` has a GI50 [1] of 27.7 µM, a GI50 [2] of 29.6 µM and a GI50 [3] of 24.8 µM.
For `COC(=O)c1sc2cc(C#Cc3ccccc3)cnc2c1N`, the GI50 [1] was > 150 µM, the GI50 [2] was > 150 µM and the GI50 [3] was > 150 µM.
In the case of `COC(=O)c1sc2cc(C#Cc3ccccc3OC)cnc2c1N`, the GI50 [1] is reported as > 47.3 µM, the GI50 [2] is reported as > 47.3 µM and the GI50 [3] is reported as > 47.3 µM.
For `COC(=O)c1sc2cc(C#Cc3cccc(OC)c3)cnc2c1N`, the GI50 [1] was 33.4 µM, the GI50 [2] was > 75 µM and the GI50 [3] was 49 µM.
In the case of `COC(=O)c1sc2cc(C#Cc3ccc(OC)cc3)cnc2c1N`, the GI50 [1] is reported as 0.46 µM, the Activity [4] is reported as 18.7% and the GI50 [2] is reported as > 37.5 µM. The GI50 [3] was 0.32 µM, the Activity [5] was 59.7% and the Activity [6] was 18.3%. The Activity [7] was 22%.
With `COC(=O)c1sc2cc(C#Cc3ccccc3N)cnc2c1N` the GI50 [1] was 4.1 µM, the Activity [4] was 25.3% and the GI50 [2] was 3.1 µM. The GI50 [3] was 5.7 µM, the Activity [5] was 54.7% and the Activity [6] was 24.6%. It also gave an Activity [7] of 23.1%.
With `COC(=O)c1sc2cc(C#Cc3cccc(N)c3)cnc2c1N` the GI50 [1] was 10.8 µM, the GI50 [2] was 11.6 µM and the GI50 [3] was 11.5 µM.
For `COC(=O)c1sc2cc(C#Cc3ccc(N)cc3)cnc2c1N`, the GI50 [1] was 2.6 µM, the Activity [4] was 17% and the GI50 [2] was 4.8 µM. It also gave a GI50 [3] of 8.9 µM, an Activity [5] of 68% and an Activity [6] of 13.4%. It also gave an Activity [7] of 18.6%.
`COC(=O)c1sc2cc(C#Cc3ccc(N(C)C)cc3)cnc2c1N` gave a GI50 [1] of 20.6 µM, a GI50 [2] of 17.7 µM and a GI50 [3] of 16.6 µM.
In the case of `COC(=O)c1sc2cc(C#Cc3ccccc3F)cnc2c1N`, the GI50 [1] is reported as > 150 µM, the GI50 [2] is reported as > 150 µM and the GI50 [3] is reported as > 150 µM.
`COC(=O)c1sc2cc(C#Cc3ccc(F)cc3)cnc2c1N` gave a GI50 [1] of 29 µM, a GI50 [2] of 48.4 µM and a GI50 [3] of 24 µM.
For `COC(=O)c1sc2cc(C#Cc3ccccn3)cnc2c1N`, the GI50 [1] was 37.4 µM, the GI50 [2] was 13.9 µM and the GI50 [3] was 34.9 µM.
Work on `C[S+](C)[O-]` [DIMETHYL SULFOXIDE] yielded an Activity [4] of 12.2%, an Activity [5] of 55.1% and an Activity [6] of 16.1%. It also gave an Activity [7] of 28.8%.
In the case of `COc1cccc2c1C(=O)c1c(O)c3c(c(O)c1C2=O)C[C@@](O)(C(=O)CO)C[C@@H]3O[C@H]1C[C@H](N)[C@H](O)[C@H](C)O1` [DOXORUBICIN], the solubility [8] is reported as “Insoluble”.
